Assay results reported in ChEMBL document CHEMBL3992526, “Antagonizing NOD2 Signaling with Conjugates of Paclitaxel and Muramyl Dipeptide Derivatives Sensitizes Paclitaxel Therapy and Significantly Prevents Tumor Metastasis” (J Med Chem, 2017).
Blank lines part the entries; values can stand above or below the compound they belong to. The source made the active and inactive calls. No cut-off for these calls is given here.

What was measured:
[1] = Cytotoxicity against HEK-Blue cells expressing human NOD2 assessed as reduction in cell growth at 1.5625 to 50000 nM preincubated for 3 hrs followed by MDP-stimulation for 20 hrs by SRB assay; type: cell-based; conditions: 50 µM
[2] = test system: Lewis lung carcinoma cell line; experiment: Antitumor activity against mouse LLC cells implanted in iv dosed C57BL/6N mouse assessed as tumor growth inhibition; type: functional, organism-based
[3] = target: T1, Nucleotide-binding oligomerization domain-containing protein 2 (Homo sapiens, UniProt Q9HC29); experiment: Inhibition of MDP-induced human NOD2 signaling expressed in HEK-Blue cells preincubated for 3 hrs followed by MDP-stimulation for 20 hrs by spectrophotometry based SEAP reporter gene assay; type: cell-based
T1 sequence (Q9HC29 whole entry, the tested form may be a part): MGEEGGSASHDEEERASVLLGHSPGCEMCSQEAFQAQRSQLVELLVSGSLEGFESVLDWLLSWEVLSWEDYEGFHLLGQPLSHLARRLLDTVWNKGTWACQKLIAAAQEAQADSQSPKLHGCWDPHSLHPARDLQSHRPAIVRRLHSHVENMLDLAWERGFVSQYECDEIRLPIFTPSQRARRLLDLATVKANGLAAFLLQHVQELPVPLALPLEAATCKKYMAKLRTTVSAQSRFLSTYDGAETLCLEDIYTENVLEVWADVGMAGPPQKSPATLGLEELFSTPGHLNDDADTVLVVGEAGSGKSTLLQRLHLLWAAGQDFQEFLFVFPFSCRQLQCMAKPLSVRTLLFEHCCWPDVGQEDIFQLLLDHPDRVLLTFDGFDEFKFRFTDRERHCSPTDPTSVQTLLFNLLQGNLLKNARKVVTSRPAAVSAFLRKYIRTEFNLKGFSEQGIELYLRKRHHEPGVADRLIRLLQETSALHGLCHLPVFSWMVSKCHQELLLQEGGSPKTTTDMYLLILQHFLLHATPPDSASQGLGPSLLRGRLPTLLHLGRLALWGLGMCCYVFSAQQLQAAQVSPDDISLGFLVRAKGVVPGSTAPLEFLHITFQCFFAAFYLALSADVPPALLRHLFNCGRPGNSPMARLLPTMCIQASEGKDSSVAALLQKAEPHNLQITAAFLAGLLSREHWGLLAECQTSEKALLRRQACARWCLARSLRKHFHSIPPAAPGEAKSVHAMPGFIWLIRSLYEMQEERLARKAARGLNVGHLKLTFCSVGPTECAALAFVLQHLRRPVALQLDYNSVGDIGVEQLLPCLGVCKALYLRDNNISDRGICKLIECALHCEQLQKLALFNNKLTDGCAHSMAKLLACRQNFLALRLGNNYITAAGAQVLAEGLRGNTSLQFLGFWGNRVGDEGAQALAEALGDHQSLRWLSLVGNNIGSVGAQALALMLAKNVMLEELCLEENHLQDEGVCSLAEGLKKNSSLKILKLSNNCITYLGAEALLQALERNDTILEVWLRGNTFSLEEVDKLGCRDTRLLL

[4] = Cytotoxicity against HEK-Blue cells expressing human NOD2 assessed as reduction in cell growth at 1.5625 to 50000 nM incubated for 3 hrs by SRB assay; type: cell-based; conditions: 50 µM
[5] = target: T1, Nucleotide-binding oligomerization domain-containing protein 2; experiment: Activation of human NOD2 signaling expressed in HEK-Blue cells incubated for 3 hrs by spectrophotometry based SEAP reporter gene assay; type: cell-based
[6] = Cmax in tumor of LLC tumor bearing C57BL/6N mouse assessed as MDA-linker level at 30 mg/kg, iv by LC-MS/MS analysis; type: ADME, organism-based, Neoplasm; set-up: dose 30 mg/kg, route intravenous; conditions: in vivo
Summary of the method: (§1)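 LLC tumor-bearing mice received a single iv injection at 30 mg/kg; tumor tissue was sampled over time and assayed for intact conjugate and its metabolites PTX and MDA-linker. Tmax in h and Cmax in nmol/g tumor were reported, n=5 mice.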

[7] = AUC (0 to t) in tumor of LLC tumor bearing C57BL/6N mouse assessed as paclitaxel level at 30 mg/kg, iv up to 24 hrs by LC-MS/MS analysis; type: ADME, organism-based, Neoplasm; conditions: in vivo; summary of the method: as §1
[8] = AUC (0 to t) in tumor of LLC tumor bearing C57BL/6N mouse assessed as MDA-linker level at 30 mg/kg, iv up to 24 hrs by LC-MS/MS analysis; type: ADME, organism-based, Neoplasm; conditions: in vivo; summary of the method: as §1
[9] = Cmax in tumor of LLC tumor bearing C57BL/6N mouse at 30 mg/kg, iv by LC-MS/MS analysis; type: ADME, organism-based, Neoplasm; set-up: dose 30 mg/kg, route intravenous; conditions: in vivo; summary of the method: as §1
[10] = AUC (0 to t) in tumor of LLC tumor bearing C57BL/6N mouse at 30 mg/kg, iv up to 24 hrs by LC-MS/MS analysis; type: ADME, organism-based, Neoplasm; conditions: in vivo; summary of the method: as §1
[11] = Tmax in tumor of LLC tumor bearing C57BL/6N mouse assessed as MDA-linker level at 30 mg/kg, iv by LC-MS/MS analysis; type: ADME, organism-based, Neoplasm; conditions: in vivo; summary of the method: as §1
[12] = Cmax in tumor of LLC tumor bearing C57BL/6N mouse assessed as paclitaxel level at 30 mg/kg, iv by LC-MS/MS analysis; type: ADME, organism-based, Neoplasm; set-up: dose 30 mg/kg, route intravenous; conditions: in vivo; summary of the method: as §1
[13] = Tmax in tumor of LLC tumor bearing C57BL/6N mouse assessed as paclitaxel level at 30 mg/kg, iv by LC-MS/MS analysis; type: ADME, organism-based, Neoplasm; conditions: in vivo; summary of the method: as §1
[14] = target: T1, Nucleotide-binding oligomerization domain-containing protein 2; experiment: Inhibition of His-tagged and FLAG-tagged NOD2 (unknown origin) self-oligomerization expressed in HEK293T cells at 10 uM preincubated for 1 hr followed by MDP stimulation for 15 mins by co-immunoprecipitation assay; type: cell-based
[15] = target: T1, Nucleotide-binding oligomerization domain-containing protein 2; experiment: Inhibition of MDP-stimulated NOD2 activation in human PBMC derived macrophages assessed as reduction in NOD2-mediated MAPK signaling by measuring decrease in phosphorylated ERK1/2 level preincubated for 1 hr followed by MDP-stimulation for 1 hr by Western blot method
[16] = target: T1, Nucleotide-binding oligomerization domain-containing protein 2; experiment: Inhibition of MDP-stimulated human NOD2 activation expressed in HEK-Blue cells assessed as reduction in NOD2-mediated MAPK signaling by measuring decrease in phosphorylated ERK1/2 level preincubated for 1 hr followed by MDP-stimulation for 1 hr by Western blot method; type: cell-based
[17] = test system: Lewis lung carcinoma cell line; experiment: (§2) Potentiation of paclitaxel-induced antitumor activity against mouse LLC cells implanted in C57BL/6N mouse assessed as reduction in tumor weight at 30 mg/kg, iv administered once in every two days and paclitaxel treatment once in every four days measured 4 weeks after implantation; type: functional, organism-based
[18] = Cytotoxicity against HEK-Blue cells expressing human NOD2 assessed as reduction in cell growth at 0.3125 to 10000 nM incubated for 3 hrs by SRB assay; type: cell-based; conditions: 10 µM
[19] = test system: Lewis lung carcinoma cell line; experiment: Antitumor activity against mouse LLC cells implanted in C57BL/6N mouse assessed as inhibition of lung tumor metastasis at 30 mg/kg, iv administered once in every two days measured 4 weeks after implantation; type: functional, organism-based
[20] = target: T1, Nucleotide-binding oligomerization domain-containing protein 2; experiment: Inhibition of MDP-stimulated NOD2 activation in human PBMC derived macrophages assessed as reduction in NOD2-mediated NF-kB signaling by measuring decrease in IkBalpha level preincubated for 1 hr followed by MDP-stimulation for 1 hr by Western blot method
[21] = target: T1, Nucleotide-binding oligomerization domain-containing protein 2; experiment: Inhibition of MDP-stimulated human NOD2 activation expressed in HEK-Blue cells assessed as reduction in NOD2-mediated NF-kB signaling by measuring decrease in IkBalpha level preincubated for 1 hr followed by MDP-stimulation for 1 hr by Western blot method; type: cell-based
[22] = target: T1, Nucleotide-binding oligomerization domain-containing protein 2; experiment: Inhibition of MDP-stimulated NOD2 activation in human PBMC derived macrophages assessed as reduction in NOD2-mediated MAPK signaling by measuring decrease in phosphorylated p38 level preincubated for 1 hr followed by MDP-stimulation for 1 hr by Western blot method
[23] = target: T1, Nucleotide-binding oligomerization domain-containing protein 2; experiment: Inhibition of MDP-stimulated NOD2 activation in human PBMC derived macrophages assessed as reduction in NOD2-mediated MAPK signaling by measuring decrease in phosphorylated JNK level preincubated for 1 hr followed by MDP-stimulation for 1 hr by Western blot method
[24] = target: T1, Nucleotide-binding oligomerization domain-containing protein 2; experiment: Inhibition of MDP-stimulated human NOD2 activation expressed in HEK-Blue cells assessed as reduction in NOD2-mediated MAPK signaling by measuring decrease in phosphorylated p38 level preincubated for 1 hr followed by MDP-stimulation for 1 hr by Western blot method; type: cell-based
[25] = test system: Lewis lung carcinoma cell line; experiment: as §2, with “inhibition of lung” for “reduction in”, “metastasis” for “weight”, “implantation relative to control” for “implantation”; type: functional
[26] = target: T1, Nucleotide-binding oligomerization domain-containing protein 2; experiment: Inhibition of MDP-stimulated human NOD2 activation expressed in HEK-Blue cells assessed as reduction in NOD2-mediated MAPK signaling by measuring decrease in phosphorylated JNK level preincubated for 1 hr followed by MDP-stimulation for 1 hr by Western blot method; type: cell-based
[27] = test system: Lewis lung carcinoma cell line; experiment: Antitumor activity against mouse LLC cells implanted in C57BL/6N mouse assessed as reduction in tumor weight at 30 mg/kg, iv administered once in every two days measured 4 weeks after implantation; type: functional, organism-based
[28] = Cytotoxicity against HEK-Blue cells expressing human NOD2 assessed as reduction in cell growth at 0.3125 to 10000 nM preincubated for 3 hrs followed by MDP-stimulation for 20 hrs by SRB assay; type: cell-based; conditions: 10 µM
[29] = target: Receptor-interacting serine/threonine-protein kinase 2 (Homo sapiens) (UniProt O43353); experiment: Inhibition of recombinant human N-terminal GST-tagged RIP2 (1 to 299 residues) expressed in baculovirus infected Sf9 cells at 10 uM using MBP as substrate incubated for 60 mins in presence of ATP by ADP-Glo assay
Chain of Receptor-interacting serine/threonine-protein kinase 2 (Homo sapiens) (O43353 whole entry, the tested form may be a part): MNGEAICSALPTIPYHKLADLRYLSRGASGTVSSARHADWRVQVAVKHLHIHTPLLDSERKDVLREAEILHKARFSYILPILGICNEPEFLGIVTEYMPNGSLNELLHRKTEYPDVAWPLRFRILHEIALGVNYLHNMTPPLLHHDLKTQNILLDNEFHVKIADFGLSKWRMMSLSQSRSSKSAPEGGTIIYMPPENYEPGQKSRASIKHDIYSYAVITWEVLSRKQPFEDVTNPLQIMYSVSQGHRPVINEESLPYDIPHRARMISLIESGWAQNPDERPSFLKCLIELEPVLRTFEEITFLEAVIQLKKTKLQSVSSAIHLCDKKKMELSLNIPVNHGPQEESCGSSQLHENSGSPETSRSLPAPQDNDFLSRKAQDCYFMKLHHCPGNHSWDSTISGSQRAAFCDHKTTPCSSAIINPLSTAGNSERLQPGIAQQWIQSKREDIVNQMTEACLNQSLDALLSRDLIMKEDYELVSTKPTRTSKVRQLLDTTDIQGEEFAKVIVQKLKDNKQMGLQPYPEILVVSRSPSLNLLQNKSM

[30] = target: T1, Nucleotide-binding oligomerization domain-containing protein 2; experiment: Inhibition of NOD2 signaling in human PBMC derived macrophages assessed as inhibition of MDP-induced IL-6 mRNA expression at 1 to 10 uM preincubated for 1 hr followed by MDP-stimulation for 90 mins by RT-PCR method
[31] = target: T1, Nucleotide-binding oligomerization domain-containing protein 2; experiment: Inhibition of MDP-stimulated human NOD2 activation expressed in HEK-Blue cells assessed as reduction in NOD2-mediated NF-kB signaling by measuring decrease in phosphorylated RIP2 level preincubated for 1 hr followed by MDP-stimulation for 1 hr by Western blot method; type: cell-based
[32] = target: T1, Nucleotide-binding oligomerization domain-containing protein 2; experiment: Inhibition of MDP-stimulated NOD2 activation in human PBMC derived macrophages assessed as reduction in NOD2-mediated NF-kB signaling by measuring decrease in phosphorylated RIP2 level preincubated for 1 hr followed by MDP-stimulation for 1 hr by Western blot method
[33] = target: T1, Nucleotide-binding oligomerization domain-containing protein 2; experiment: Inhibition of MDP-induced human NOD2 signaling expressed in HEK-Blue cells at 10 uM preincubated for 3 hrs followed by MDP-stimulation for 20 hrs by spectrophotometry based SEAP reporter gene assay relative to control; type: cell-based
[34] = Tmax in tumor of LLC tumor bearing C57BL/6N mouse at 18 mg/kg, iv by LC-MS/MS analysis; type: ADME, organism-based, Neoplasm
Summary of the method: (§3)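 Mice bearing LLC tumors were given a single iv injection at equimolar doses: the conjugate at 30 mg/kg or paclitaxel at 18 mg/kg. Tumor tissue was sampled over time. Intact conjugate, released paclitaxel and MDA-linker were quantified in tumor tissue (nmol/g). Tmax and Cmax were taken from tumor concentration profiles, n=5 per group.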

[35] = Cmax in tumor of LLC tumor bearing C57BL/6N mouse at 18 mg/kg, iv by LC-MS/MS analysis; type: ADME, organism-based, Neoplasm; set-up: dose 18 mg/kg, route intravenous; conditions: in vivo
Summary of the method: (§4)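 Tumour-tissue pharmacokinetics in LLC tumour-bearing mice after a single iv injection of PTX at 18 mg/kg, equimolar to the conjugate at 30 mg/kg. Analyte concentrations were measured in tumour tissue over time (n=5 mice). Tmax is given in h and Cmax in nmol/g.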

[36] = Drug level in tumor of LLC tumor bearing C57BL/6N mouse treated with MTC-220 at 30 mg/kg, iv up to 24 hrs by LC-MS/MS analysis relative to paclitaxel alone; type: ADME, organism-based, Neoplasm; conditions: in vivo; summary of the method: as §3
[37] = AUC (0 to t) in tumor of LLC tumor bearing C57BL/6N mouse at 18 mg/kg, iv up to 24 hrs by LC-MS/MS analysis; type: ADME, organism-based, Neoplasm; conditions: in vivo; summary of the method: as §4

inhibition activity call (active/not active) [3]: inactive | Activity [5]: inactive
Compound: C[C@H](NC(=O)/C=C/c1ccc(Cl)cc1)C(=O)N[C@H](CCC(=O)N[C@@H](CCCCNC(=O)CCC(=O)O)C(N)=O)C(N)=O
Activity [1]: Non-Toxic | TGI [2]: inactive | Activity [4]: Non-Toxic

Compound: CC(=O)O[C@H]1C(=O)[C@@]2(C)[C@H]([C@H](OC(=O)c3ccccc3)[C@]3(O)C[C@H](OC(=O)[C@H](OC(=O)CCC(=O)NCCCC[C@H](NC(=O)CC[C@@H](NC(=O)[C@H](C)NC(=O)/C=C/c4ccc(Cl)cc4)C(N)=O)C(N)=O)[C@@H](NC(=O)c4ccccc4)c4ccccc4)C(C)=C1C3(C)C)[C@]1(OC(C)=O)CO[C@@H]1C[C@@H]2O
Cmax [6]: 1.01 nmol/g | AUCt [7]: 89.63 nmol·h/g | AUCt [8]: 16.27 nmol·h/g | Cmax [9]: 15.39 nmol/g | AUCt [10]: 211.02 nmol·h/g | Tmax [11]: 10.4 h | Cmax [12]: 5.83 nmol/g | Tmax [13]: 12 h

inhibition [14]: Active | inhibition [15]: Dose-dependent effect | inhibition [16]: Dose-dependent effect | inhibition [20]: Dose-dependent effect | inhibition [21]: Dose-dependent effect | inhibition [22]: Dose-dependent effect | inhibition [23]: Dose-dependent effect | inhibition [24]: Dose-dependent effect | inhibition [26]: Dose-dependent effect | inhibition activity call (active/not active) [3]: Active | inhibition [29]: inactive | inhibition [30]: Active | inhibition [31]: Dose-dependent effect | inhibition [32]: Dose-dependent effect | inhibition [33]: 50%
Compound: CC(=O)O[C@H]1C(=O)[C@@]2(C)[C@H]([C@H](OC(=O)c3ccccc3)[C@]3(O)C[C@H](OC(=O)[C@H](OCCC(=O)NCCCC[C@H](NC(=O)CC[C@@H](NC(=O)[C@H](C)NC(=O)/C=C/c4ccc(Cl)cc4)C(N)=O)C(N)=O)[C@@H](NC(=O)c4ccccc4)c4ccccc4)C(C)=C1C3(C)C)[C@]1(OC(C)=O)CO[C@@H]1C[C@@H]2O
TGI [17]: Active | Activity [18]: Non-Toxic | inhibition [19]: inactive | fold change (FC) [25]: 2 | TGI [27]: inactive | Activity [28]: Non-Toxic

Tmax [34]: 1.05 h | Cmax [35]: 4.85 nmol/g | fold change (FC) [36]: 2 | AUCt [37]: 46.62 nmol·h/g | IC50 [3]: 7.94 µM
Compound: CC(=O)O[C@H]1C(=O)[C@@]2(C)[C@H]([C@H](OC(=O)c3ccccc3)[C@]3(O)C[C@H](OC(=O)[C@H](O)[C@@H](NC(=O)c4ccccc4)c4ccccc4)C(C)=C1C3(C)C)[C@]1(OC(C)=O)CO[C@@H]1C[C@@H]2O [PACLITAXEL]
